Measured values from different studies.
Action: inhibitor
USP51: Ubiquitin carboxyl-terminal hydrolase 51 (USP51, Homo sapiens, UniProt Q70EK9)
DRD3: D(3) dopamine receptor (DRD3, Homo sapiens, UniProt P35462)
SLC6A3: Sodium-dependent dopamine transporter (SLC6A3, Homo sapiens, UniProt Q01959)
CA12: Carbonic anhydrase 12 (CA12, Homo sapiens, UniProt O43570)

target | observed | technique | cell line | concentration | inhibition [%] | SMILES
USP51 | enzyme activity |  |  | 5 µM | 48 | CN1C(=O)/C(=C2/C(=O)Nc3ccccc32)c2ccccc21
DRD3 | enzyme activity |  |  | 10 µM | 52.9 | Cc1cccc(N2CCN(CC(O)COc3ccc4ccccc4c3)CC2)c1C (stereo not drawn)
SLC6A3 | transporter uptake |  | HEK293 | 1 µM | 62.6 | Clc1ccc(C(c2ccc(Cl)cc2)c2nnnn2CCCCN2CCC(Cc3ccc(Cl)c(Cl)c3)CC2)cc1
DRD3 | enzyme activity |  |  | 10 µM | 8.6 | COc1cc(OC)c(OC)cc1CN1CCN(Cc2c[nH]c3ccccc23)CC1
USP51 | enzyme activity |  |  | 5 µM | 14 | O=C1c2cccc(O)c2C(=O)c2c(O)cccc21
DRD3 | enzyme activity |  |  | 10 µM | -24.9 | Cc1[nH]n(-c2ccc([N+](=O)[O-])cc2)c(=O)c1C=NCCN1CCN(C(=O)c2cccc(F)c2)CC1
USP51 | enzyme activity |  |  | 5 µM | 99 | O=C(O)c1cc(O)c(O)c(O)c1
DRD3 | enzyme activity |  |  | 10 µM | 42.5 | O=C1C2CCCN2C(=O)N1CCCCN1CCN(c2cccc(C(F)(F)F)c2)CC1 (stereo not drawn)
CA12 | enzyme activity | absorbance |  | 0.1 µM | 27.5 | CCOC(=O)C1CSc2[nH]c(=O)sc2C1c1cn(-c2ccccc2)nc1-c1ccccc1 (stereo not drawn)
SLC6A3 | transporter uptake |  | HEK293 | 1 µM | 33.1 | Fc1ccc(C(c2ccc(F)cc2)c2nnnn2CCCN2CCC(CCCc3ccccc3)CC2)cc1
CA12 | enzyme activity | absorbance |  | 100 µM | 75 | O=C1NC(=S)C(=Cc2cn(-c3ccccc3)nc2-c2ccc(Br)cc2)S1
USP51 | enzyme activity |  |  | 5 µM | 43 | CC(C)Oc1ccc2c(=O)c(-c3ccccc3)coc2c1
CA12 | enzyme activity | absorbance |  | 1 µM | 58.2 | CCOC(=O)C1CSc2[nH]c(=O)sc2C1c1cn(-c2ccccc2)nc1-c1ccc(OC)cc1 (stereo not drawn)
DRD3 | enzyme activity |  |  | 10 µM | -20.3 | COc1ccccc1N1CCN(CC(O)Cn2cnc3c2c(=O)n(C)c(=O)n3C)CC1 (stereo not drawn)
USP51 | enzyme activity |  |  | 5 µM | 34 | C[Se]CC[C@H](N)C(=O)O
DRD3 | enzyme activity |  |  | 10 µM | 22.8 | COc1ccc(S(N)(=O)=O)cc1C(=O)NCCCN1CCN(c2ccccc2C)CC1
CA12 | enzyme activity | absorbance |  | 0.1 µM | 40.6 | N#CC1CSc2[nH]c(=O)sc2C1c1cn(-c2ccccc2)nc1-c1ccc(Br)cc1 (stereo not drawn)
SLC6A3 | transporter uptake |  | HEK293 | 1 µM | 80.3 | c1ccc(CCC2CCN(CCCCn3nnnc3C(c3ccccc3)c3ccccc3)CC2)cc1
USP51 | enzyme activity |  |  | 5 µM | 29 | CC(=O)c1ccc(O)c(C(=O)O)c1
SLC6A3 | transporter uptake |  | HEK293 | 1 µM | 92.3 | Fc1ccc(C(c2ccc(F)cc2)c2nnnn2CCCCN2CCC(Cc3ccccc3)CC2)cc1
USP51 | enzyme activity |  |  | 5 µM | 51 | COc1cc2c(cc1OC)-c1cc3ccc(OC)c(OC)c3c[n+]1CC2
DRD3 | enzyme activity |  |  | 10 µM | 39.6 | COc1cc(CNCCc2c[nH]c3ccccc23)cc(Cl)c1OCC(N)=O
CA12 | enzyme activity | absorbance |  | 1 µM | 56.2 | Cc1ccc(-c2nn(-c3ccccc3)cc2C2c3sc(=O)[nH]c3SC3C(=O)N(c4ccccc4)C(=O)C32)cc1 (stereo not drawn)
USP51 | enzyme activity |  |  | 5 µM | 0 | OC[C@H]1NC[C@H](O)[C@@H](O)[C@@H]1O
CA12 | enzyme activity | absorbance |  | 10 µM | 85.5 | CCOC(=O)C1CSc2[nH]c(=O)sc2C1c1cn(-c2ccccc2)nc1-c1ccc(Cl)cc1 (stereo not drawn)
DRD3 | enzyme activity |  |  | 10 µM | 63.4 | O=C1C2CCCN2C(=O)N1CCCCN1CCN(c2cccc(Cl)c2)CC1 (stereo not drawn)
SLC6A3 | transporter uptake |  | HEK293 | 1 µM | 67.7 | Clc1ccc(CC2CCN(CCCCn3nnnc3C(c3ccccc3)c3ccccc3)CC2)cc1Cl
CA12 | enzyme activity | absorbance |  | 1 µM | 55.8 | CCOC(=O)C1CSc2[nH]c(=O)sc2C1c1cn(-c2ccccc2)nc1-c1ccc(Br)cc1 (stereo not drawn)
SLC6A3 | transporter uptake |  | HEK293 | 1 µM | 93.5 | Fc1ccc(C(c2ccc(F)cc2)c2nnnn2CCCN2CCC(Cc3ccccc3)CC2)cc1
CA12 | enzyme activity | absorbance |  | 10 nM | 11.9 | CCOC(=O)C1CSc2[nH]c(=O)sc2C1c1cn(-c2ccccc2)nc1-c1ccc(C)cc1 (stereo not drawn)
